Here are results for six compounds from PubChem BioAssay AID463078 (The Scripps Research Institute Molecular Screening Center, 2010).

Activity calls are given as the source filed them.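 The calls were made as follows: active = fold change below the hit cutoff of 0.7; inactive = the rest.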

Nuclear receptor ROR-alpha (Homo sapiens), sequence (P35398 whole entry, looked up, the tested form may be a part): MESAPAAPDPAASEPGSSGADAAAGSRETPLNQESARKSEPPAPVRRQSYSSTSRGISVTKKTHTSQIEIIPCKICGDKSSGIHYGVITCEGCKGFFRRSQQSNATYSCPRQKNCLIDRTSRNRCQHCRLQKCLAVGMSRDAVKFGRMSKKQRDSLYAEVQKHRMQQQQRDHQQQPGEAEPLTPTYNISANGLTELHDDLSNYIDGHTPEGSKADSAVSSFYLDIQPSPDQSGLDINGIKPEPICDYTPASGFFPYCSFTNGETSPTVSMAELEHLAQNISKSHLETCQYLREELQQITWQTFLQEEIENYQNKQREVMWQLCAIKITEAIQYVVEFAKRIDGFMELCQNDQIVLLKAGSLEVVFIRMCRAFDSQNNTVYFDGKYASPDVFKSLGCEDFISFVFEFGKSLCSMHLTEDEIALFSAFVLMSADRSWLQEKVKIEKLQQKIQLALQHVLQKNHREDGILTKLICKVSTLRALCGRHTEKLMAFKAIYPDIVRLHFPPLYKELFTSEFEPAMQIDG

This assay addresses Nuclear receptor ROR-alpha (Homo sapiens) (UniProt P35398). The assay can be described thus: decrease of GAL4-RORa LBD luciferase signal – cell-based, luminescence, assay provider, RORA inverse agonist project, late-stage follow-up (AID 463078). Conditions: HEK293T GAL4-RORa LBD luciferase reporter, 20 h; at 10 µM; stronger effect = lower value. In short, it runs like this: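 Assay system: HEK293T cells with GAL4-RORα LBD and UAS-luciferase; Compound: single nominal 10 µM dose per test compound; Timing: 20 h compound exposure; Measured by: luminescence; Read-out: mean fold change relative to DMSO vehicle; Controls: DMSO vehicle wells; Repeats: six replicates.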
In general terms: In a reporter assay the amount or activity of a reporter protein is the signal.
For `O=C(Nc1ccc(C(O)(C(F)(F)F)C(F)(F)F)cc1)c1ccccc1C(F)(F)F`, the fold change is 0.806 (inactive).

As for `O=C(Nc1ccc(C(O)(C(F)(F)F)C(F)(F)F)cc1)c1ccc(F)cc1Cl`, the fold change was 1.1 (inactive).

Take `O=S(=O)(Nc1ccc(C(O)(C(F)(F)F)C(F)(F)F)cc1)c1cccs1`: the fold change was 0.63.

Consider `O=C(Nc1ccc(C(O)(C(F)(F)F)C(F)(F)F)cc1)c1c(F)cccc1F`, for which the fold change was 0.944 (inactive).

Take `O=C(Nc1ccc(C(O)(C(F)(F)F)C(F)(F)F)cc1)c1ccc(Cl)cc1`: the fold change was 1.23 (inactive).

For the compound `O=C(Nc1ccc(C(O)(C(F)(F)F)C(F)(F)F)cc1)c1ccc(F)cc1F`, the fold change was 1.71 (inactive).
